Test results taken from PMC8945396 (ACS Nano, 2022).

Legend:
[1] = tested on: soybean leaf epidermal and palisade mesophyll cells; assay: Translocation of TAMRA-labeled CPPs after spraying; type: in vivo, Glycine max; conditions: cv. Enrei; 30, 90, 150 min post spraying; CLSM, 6 ROIs
[2] = tested on: transgenic tomato leaf cells overexpressing GFP; assay: Transfection of Cy3-labeled pBI221/CPP complexes after spraying; type: in vivo, Solanum lycopersicum; conditions: as Cy3-labeled pBI221/CPP complex, N/P ratio = 2.0; 2 h post spraying; n = 15 ROIs
[3] = tested on: epidermal cells of tomato leaves; assay: Translocation of TAMRA-labeled CPPs after spraying; type: in vivo, Solanum lycopersicum; conditions: compared among BP100, dR9, KH9, KAibA; 30, 90, 150 min; 10 ROIs
In short: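 Tomato (cv. Micro-Tom) grown in soil with vermiculite at 25 °C, 16/8 h light/dark, 80 μmol photons m–2 s–1, 50% RH for 5–8 weeks; plants with 5–6 expanded leaves. Leaves were water-washed and dried 3–4 h, then sprayed with TAMRA-labeled peptides and lidded. Before imaging, leaves were rinsed 5 × 1 mL water. TAMRA fluorescence intensity was read by confocal microscopy, ex/em 555/580 nm.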

[4] = tested on: Arabidopsis thaliana leaf upper epidermal and palisade mesophyll cells; assay: Cell penetration and translocation of TAMRA-labeled CPPs after spraying; type: in vivo; conditions: 0.1 μg/mL sprayed; 30, 90, 150 min post spraying; CLSM, n = 8 ROIs

(Lys(Aib)Ala)5 [TAMRA-labeled KAibA]
translocation efficiency into the palisade mesophyll of soybean leaves [1]: higher translocation efficiency into the palisade mesophyll than the other CPPs

KHKHKHKHKHKHKHKHKHKKLFKKILKYL [KH9-BP100]
transfection efficiency of plasmid DNA molecules after spraying [2]: higher transfection efficiency

d-(RRRRRRRRR) [TAMRA-labeled dR9]
translocation efficiency in epidermal cells of tomato leaves [3]: greatest translocation efficiency
penetration efficiency into the palisade mesophyll [4]: higher penetration efficiency into the palisade mesophyll than the other CPPs
